Sampled rows, rich in hits. Any-hit rate of the full collection: about 4.6%.
NLRP3 yeast inh = NALP3 inflammasome inhibitors in reconstituted yeast, primary screen, luminescence, uHTS; 0.39% of 330,000 active; Yeast reconstituted NLRP3/ASC/caspase-1, beta-gal luminescence, 24 h; AID 2825, 2010; inhibition, % at 10 µM;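 active means inhibition of 50% or more; inactive means inhibition below 50%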;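 further: plate controls were induced DMSO wells for no effect and uninduced yeast grown without galactose for full effect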
Arr AP2 block = inhibitors of beta-arrestin/AP2 binding, primary screen, biochemical, GPCR trafficking, flow cytometry | beta-arrestin 1 C-terminal peptide binding to AP2 beta2-adaptin appendage (human) | FITC-arrestin peptide / GST-AP2 beads; AP2 beta2 appendage carries R879A mutation | inhibition, % at 10 µM | 0.31% of 340,000 active | AID 504490, 2011;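 active means inhibition above a set limit, near 3 SD of compounds lacking own fluorescence, cut at about 54% in these data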;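 further: plate controls were DMSO wells for no effect and 5 µM unlabelled arrestin peptide for full effect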
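Test system: GST-tagged AP2 beta2-adaptin appendage (R879A) on 4 µm glutathione beads; also added: fluorescein-tagged arrestin peptide at 50 nM final; timing: 12 min plus 1 h, RT; signal: flow cytometry, FL1 (488/535 nm); read-out: percent drop in bead-associated FITC signal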
ALR inh = inhibitors of human ALR sulfhydryl oxidase, primary screen, biochemical, H2O2 detection, HRP-luminol luminescence, single point. FAD-linked sulfhydryl oxidase ALR (Homo sapiens), P55789. purified ALR, DTT oxidation. inhibition, % (test concentration not listed). 3.8% of 290,000 active. AID 485317, 2010;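 active means mean replicate inhibition above about 79%, with every replicate also reaching it, limit read from the data; inconclusive means only one of the two criteria met; inactive means mean below limit and not every replicate reaching it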
Target sequence (P55789 whole entry, looked up): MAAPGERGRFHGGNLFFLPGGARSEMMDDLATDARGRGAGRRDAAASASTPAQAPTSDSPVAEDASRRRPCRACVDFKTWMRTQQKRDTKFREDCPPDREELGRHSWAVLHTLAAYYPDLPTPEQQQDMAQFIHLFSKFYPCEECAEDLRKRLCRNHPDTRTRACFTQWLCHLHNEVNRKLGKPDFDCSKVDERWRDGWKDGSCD
DSG3 Ab inh = inhibitors of pemphigus antibody binding to DSG3, primary screen, biochemical, bead-based, flow cytometry, scFv-GFP; Desmoglein-3 (Homo sapiens), P32926; DSG3-coupled beads, scFv-anti-DSG3-GFP binding; active compounds read low; binding (percent of control), % at 10 µM; 0.48% of 310,000 active; AID 588358, 2011;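 active means binding more than 3 SD below its plate's average and above zero; inconclusive means below that plate limit but binding exactly zero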;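 further: hits lower antibody fragment binding to DSG3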
NALP1 inh = NALP1 inflammasome inhibitors in reconstituted yeast, colorimetric, S. cerevisiae, triplicate retest. S. cerevisiae NALP1/ASC/caspase-1 growth, X-gal OD620, 72 h. inhibition, % at 10 µM. 0.61% of 280,000 active; in the data active means inhibition mostly above about 24%, no sharp cut-off; inactive means mostly below about 32%
PolyA inh = polyadenylation inhibitors in yeast reporter cells, primary screen, luminescence, S. cerevisiae. AID 1875, 2009. activity score, % at 12 µM. S. cerevisiae SKY197-pL101 polyadenylation reporter, beta-gal luminescence; efflux-impaired pdr1/pdr3 knockout yeast; score 100 = 6 SD above DMSO. 0.02% of 300,000 active;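 active means lowest replicate activity score at least 50, where 100 means six control SD above control mean; inconclusive means lowest score under 50 but half or more replicates reach 50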;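 further: yeast exposed to compound for 9 h at 30 °C; higher score means more reporter readthrough which indicates perturbed polyadenylation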
* marks the source's active call; other numbers are inactive results; ? = inconclusive; nt = no result shown; ! = a repeat was not active.

SMILES | NLRP3 yeast inh | Arr AP2 block | ALR inh | DSG3 Ab inh | NALP1 inh | PolyA inh
CCn1c(=O)n(C)c2c(=O)n(C)c(=O)n(C)c21 | nt | 8 | nt | 97 | nt | nt
CC(=O)c1ccc(Nc2c([N+](=O)[O-])ccc3nonc23)cc1 | 12 | -7 | -32 | 102 | 14 | -3
Cc1ccc(NCc2nc3ccccc3n2C)cc1 | 21 | -28 | -2 | 108 | 3 | 2
Cc1cc(NS(=O)(=O)c2ccccc2)c(C)c(Cl)c1O | -31 | 26 | 100* | 100 | 19 | 23
Cc1oc(=O)c(NC(=O)c2cccc(Cl)c2)cc1C(=O)c1ccccc1 | 20 | -1 | 97* | 98 | 5 | -6
O=C(c1ccc2[nH]ccc2c1)N1CCCC(Nc2ccccc2)C1 (stereo not given) | 11 | 43 | 99* | 100 | 14 | 3
Cc1nn(C)c(C)c1C(C)NC(=O)c1cc(COc2ccc(F)c(F)c2)on1 (stereo not given) | 19 | 0 | -3 | 95 | 2 | -26
COc1ccc(CNC(=O)CN2C(=O)NC(Cc3ccccc3)(c3ccccc3)C2=O)cc1OC (stereo not given) | 3 | -8 | nt | 101 | nt | nt
COc1ccc(CNc2nc3ccccc3n2C(C)C)c(O)c1 | 19 | -10 | 99* | 97 | 14 | -6
COc1cccc(NC(=O)CSc2nc(O)c(C)c(=O)n2-c2ccc(C)cc2)c1 | -2 | -5 | 98* | 101 | 8 | 2
OC(CN(c1ccccc1)c1ccccc1)Cn1cnc2ccccc21 (stereo not given) | 14 | -3 | 99* | nt | -2 | 11
Cc1noc2ncnc(Oc3cc(Cl)ccc3Cl)c12 | -35 | 3 | -17 | 104 | 21* | -13
COc1ccc(CNC(=S)Nc2ccc3nc(N4CCOCC4)cc(C)c3c2)cc1 | 26 | -1 | 99* | 84 | -6 | 5
Cc1ccc2[nH]c(O)c(N=Nc3nc4ccccc4s3)c2c1 | 32 | -6 | nt | 86 | nt | -1
CC(C)(C)C(=O)Nc1ccc(C(=O)COC(=O)C2=COCCO2)cc1 | 4 | 3 | nt | 107 | nt | nt
O=C(Cn1cnc2scc(-c3ccc(F)cc3)c2c1=O)NCC(c1ccco1)N1CCCC1 (stereo not given) | 11 | -5 | nt | 108 | nt | nt
CC1=CC(=O)Nc2ncccc2O1 | nt | nt | nt | 102 | nt | nt
COc1ccc(S(N)(=O)=O)cc1C(=O)NC1CCCc2ccccc21 (stereo not given) | 17 | 0 | -3 | -38* | 14 | 12
COc1cccc(NC(=O)COC(=O)c2ccc3c(c2)OCCO3)c1 | nt | nt | nt | 106 | nt | nt
CCc1c(O)nc(SCC(=O)Nc2nc3ccccc3s2)n(-c2ccccc2)c1=O | -2 | 31 | 96* | nt | nt | -7
O=C(NNc1nc2c(F)cc(F)cc2s1)C1=COCCO1 | 15 | -3 | 98* | 103 | 3 | 22
CN(c1ccc(OCC(=O)Nc2ccc3[nH]c(=O)[nH]c3c2)cc1)S(=O)(=O)c1ccc(Cl)cc1 | -6 | 3 | -1 | 95 | 42* | 10
COc1cccc(-c2nc(CS(=O)(=O)CC(=O)NC3CC3)c(C)o2)c1 | 5 | 9 | -8 | 94 | 13 | 8
COc1ccccc1N(CC(=O)N1CCCC1)S(=O)(=O)c1cc([N+](=O)[O-])ccc1Cl | 4 | 21 | 2 | nt | nt | nt
COc1ccc(CCN(C)Cc2ccc(OCc3ccccc3)c(OC)c2)cc1OC | 19 | 18 | 99* | 100 | 15 | -1
SMILES | NLRP3 yeast inh | Arr AP2 block | ALR inh | DSG3 Ab inh | NALP1 inh | PolyA inh
COc1cccc(/C=N/NC(=O)NC2CCCCC2)c1O | 16 | 40 | 90* | 90 | -2 | 20
CCc1c(-c2ccccc2)nc2sc3c(c2c1N)CCCC3 | 10 | -4 | 3 | 105 | 6 | 0
O=C(COc1ccccc1)N1CCN=C1SCc1ccc(F)cc1 | 18 | -4 | 98* | 97 | nt | -5
Cc1ccc2c(c1)c1c(n2C)-c2[nH]ncc2CC1 | 1 | 7 | 94* | 103 | 6 | -7
C=CCc1cc(OC)ccc1OCC(O)CN1CCN(c2ccc(OC)cc2)CC1 (stereo not given) | 12 | 21 | 79*! | 103 | 17 | 1
O=C(N/N=C/c1ccc(OC(=O)c2ccc([N+](=O)[O-])cc2)cc1)c1cccnc1 | 12 | -5 | -3 | 8.2* | 0 | 19
Cc1ccc(N2CCN(S(=O)(=O)N3CCCCC3)CC2)cc1C | 17 | 7 | 3 | 102 | 11 | -8
COc1ccc(CNC(=O)CSc2nn3c(=O)c(C(C)(C)C)nnc3s2)cc1OC | 12 | -15 | 11 | 112 | 2 | -5
COCCCN1C(=O)C(=O)/C(=C(/O)c2ccc3c(c2)OCCO3)C1c1ccc(C(=O)OC)cc1 (stereo not given) | 5 | -1 | 85* | 102 | 6 | -6
O=C(Nc1cccc(Cl)c1)c1ccc(NC2=NC3CS(=O)(=O)CC3S2)cc1 (stereo not given) | 10 | -10 | -8 | 93 | -8 | -6
Cc1ccsc1C(=O)N(C)C1CCS(=O)(=O)C1 (stereo not given) | 4 | 4 | -4 | 101 | nt | nt
O=C(C1CCCC1)N1CCN(S(=O)(=O)c2ccc(Cl)cc2)CC1 | 24 | -3 | 1 | 115 | -7 | 14
Cc1ccc(CSCc2ccc(C(=O)NCCCN3CCOCC3)o2)cc1 | 2 | -9 | 54 | 104 | -2 | 7
Cc1cc([N+](=O)[O-])nn1CCCC(=O)N1CCN(c2ccccc2)CC1 | -2 | -3 | 98* | 108 | 35 | 2
O=C(OCC(=O)N1N=C(c2ccc(Cl)cc2)CC1c1ccco1)c1cccnc1 (stereo not given) | 12 | 3 | 11 | nt | nt | nt
COc1ccc(OC)c(NS(=O)(=O)c2cc3c4c(c2)CCN4C(=O)CC3)c1 | 14 | -5 | nt | 85 | nt | 22
O=C(O)CCCN1C(=O)/C(=C\C(Cl)=C\c2ccccc2)SC1=S | nt | 38 | 98* | 101 | -2 | -32
CCCCOc1ccc(C(=O)N2CCNC(=O)C2)cc1 | 12 | 0 | nt | 89 | 17 | 14
CC1=[N+](C)c2c(ccc3cccnc23)C1(C)C | nt | 3 | nt | 79* | -4 | nt
O=S(=O)(Nc1ccc(N2CCOCC2)cc1)c1cccs1 | 6 | 4 | 98* | 70 | 23 | 4
Cc1ccc(Nc2c(F)c(F)c(F)c(F)c2C(=O)O)cc1 | 12 | 16 | 87* | 96 | 8 | -8
